The source made the active and inactive calls. The calls are words filed in the database; no cut-off is given here.
How the values were obtained:
[1] = target: Serine/threonine-protein kinase PAK 5 (Homo sapiens) (UniProt Q9P286); assay: Inhibition of PAK7 (unknown origin) assessed as remaining activity at 1 uM by Kinome scan method relative to control
[2] = target: Ribosomal protein S6 kinase alpha-6 (Homo sapiens) (UniProt Q9UK32); assay: Inhibition of N-terminal kinase domain RSK4 (unknown origin) assessed as remaining activity at 1 uM by Kinome scan method relative to control
[3] = target: Mitogen-activated protein kinase kinase kinase 3 (Homo sapiens, UniProt Q99759); assay: Binding affinity to MAP3K3 (unknown origin) assessed as dissociation constant
[4] = target: Cyclin-dependent kinase 17 (Homo sapiens) (UniProt Q00537); assay: Inhibition of PCTK2 (unknown origin) assessed as remaining activity at 1 uM by Kinome scan method relative to control
[5] = target: Tyrosine-protein kinase ABL1 (Homo sapiens, UniProt P00519, Q252H); assay: Binding affinity to phosphorylated ABL1 Q252H mutant (unknown origin) assessed as dissociation constant
Aurora kinase B = Aurora kinase B (Homo sapiens, UniProt Q96GD4); assay: Binding affinity to AURKB (unknown origin) assessed as dissociation constant
[6] = target: Non-receptor tyrosine-protein kinase TYK2 (Homo sapiens, UniProt P29597); assay: Inhibition of TYK2 JH1 domain (unknown origin) assessed as remaining activity at 1 uM by Kinome scan method relative to control
[7] = target: Serine/threonine-protein kinase LATS2 (Homo sapiens) (UniProt Q9NRM7); assay: Inhibition of LATS2 (unknown origin) assessed as remaining activity at 1 uM by Kinome scan method relative to control
[8] = Clearance in male Sprague-Dawley rat at 5 mg/kg, iv measured for 24 hrs by LC-MS/MS analysis; type: ADME, organism-based; settings: in vivo
How it was run: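 Sprague-Dawley rats, single intravenous or oral dose. Parameters (half-life, AUC, bioavailability) reported in a supplementary table.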

[9] = target: T1, Serine/threonine-protein kinase 3 (Homo sapiens, UniProt Q13188); assay: Inhibition of recombinant His-tagged full-length MST2 (unknown origin) expressing in Escherichia coli assessed as MOB1a phosphorylation level incubated for 30 min in the presence of 30 uM ATP by immunoblot analysis
T1 sequence (Q13188 whole entry): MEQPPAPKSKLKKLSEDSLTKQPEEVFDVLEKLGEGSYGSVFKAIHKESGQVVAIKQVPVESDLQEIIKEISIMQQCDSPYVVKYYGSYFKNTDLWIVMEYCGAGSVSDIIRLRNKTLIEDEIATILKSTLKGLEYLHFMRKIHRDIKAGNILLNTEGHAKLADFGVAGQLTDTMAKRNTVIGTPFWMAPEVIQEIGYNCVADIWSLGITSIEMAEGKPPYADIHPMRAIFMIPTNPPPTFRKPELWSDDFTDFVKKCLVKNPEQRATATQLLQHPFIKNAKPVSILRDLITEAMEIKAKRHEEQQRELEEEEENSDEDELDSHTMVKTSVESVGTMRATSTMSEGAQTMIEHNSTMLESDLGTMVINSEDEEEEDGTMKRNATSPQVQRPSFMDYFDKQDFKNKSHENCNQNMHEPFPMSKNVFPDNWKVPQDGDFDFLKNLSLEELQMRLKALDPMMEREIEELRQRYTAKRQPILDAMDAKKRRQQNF

[10] = target: Tyrosine-protein kinase CSK (Homo sapiens) (UniProt P41240); assay: Inhibition of CSK (unknown origin) assessed as remaining activity at 1 uM by Kinome scan method relative to control
How it was run: (§1)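 Active-site-dependent competition-binding profiling (KINOMEscan) at 1 μM against a 468-kinase panel; compound supplied from a 10 mM DMSO stock. Read-out is ctrl% = (test signal − positive control signal)/(negative control signal − positive control signal) × 100. DMSO is the negative control (100%) and a control compound the positive control (0%). Lower ctrl% means tighter binding.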

[11] = target: Calcium/calmodulin-dependent protein kinase type 1B (Homo sapiens) (UniProt Q6P2M8); assay: Inhibition of CAMK1B (unknown origin) assessed as remaining activity at 1 uM by Kinome scan method relative to control
How it was run: (§2)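 Active-site-dependent competition-binding (KINOMEscan) panel of 468 kinases, test compound at 1 μM (from a 10 mM DMSO stock). Read-out is ctrl% = (test signal − positive control signal)/(negative control signal − positive control signal) × 100. DMSO is the negative control (100%) and a control compound is the positive control (0%). Lower ctrl% means tighter binding.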

[12] = system: Tyrosine-protein kinase ABL1 (Homo sapiens), P00519 [H396P]; assay: Inhibition of ABL1 H396P mutant (unknown origin) assessed as remaining activity at 1 uM by Kinome scan method relative to control; how it was run: as §2
Mus musculus = assay: Protection against APAP induced liver injury in mouse assessed as decrease in ALT level at 1 mg/kg, ip administered at 1.5 hrs; type: functional, organism-based; settings: Serum
[13] = system: Epidermal growth factor receptor (Homo sapiens), P00533 [T790M]; assay: Inhibition of EGFR T790M mutant (unknown origin) assessed as remaining activity at 1 uM by Kinome scan method relative to control
[14] = target: Interleukin-1 receptor-associated kinase 3 (Homo sapiens) (UniProt Q9Y616); assay: Inhibition of IRAK3 (unknown origin) assessed as remaining activity at 1 uM by Kinome scan method relative to control
[15] = target: Mitogen-activated protein kinase kinase kinase 6 (Homo sapiens) (UniProt O95382); assay: Inhibition of ASK2 (unknown origin) assessed as remaining activity at 1 uM by Kinome scan method relative to control; how it was run: as §2
[16] = target: Macrophage colony-stimulating factor 1 receptor (Homo sapiens) (UniProt P07333); assay: Inhibition of CSF1R-autoinhibited (unknown origin) assessed as remaining activity at 1 uM by Kinome scan method relative to control; how it was run: as §1
[17] = system: Mast/stem cell growth factor receptor Kit (Homo sapiens), P10721 [V559D]; assay: Inhibition of KIT V559D mutant (unknown origin) assessed as remaining activity at 1 uM by Kinome scan method relative to control
[18] = target: Ephrin type-B receptor 4 (Homo sapiens) (UniProt P54760); assay: Inhibition of EPHB4 (unknown origin) assessed as remaining activity at 1 uM by Kinome scan method relative to control
Sequence of Ephrin type-B receptor 4 (Homo sapiens) (P54760 whole entry): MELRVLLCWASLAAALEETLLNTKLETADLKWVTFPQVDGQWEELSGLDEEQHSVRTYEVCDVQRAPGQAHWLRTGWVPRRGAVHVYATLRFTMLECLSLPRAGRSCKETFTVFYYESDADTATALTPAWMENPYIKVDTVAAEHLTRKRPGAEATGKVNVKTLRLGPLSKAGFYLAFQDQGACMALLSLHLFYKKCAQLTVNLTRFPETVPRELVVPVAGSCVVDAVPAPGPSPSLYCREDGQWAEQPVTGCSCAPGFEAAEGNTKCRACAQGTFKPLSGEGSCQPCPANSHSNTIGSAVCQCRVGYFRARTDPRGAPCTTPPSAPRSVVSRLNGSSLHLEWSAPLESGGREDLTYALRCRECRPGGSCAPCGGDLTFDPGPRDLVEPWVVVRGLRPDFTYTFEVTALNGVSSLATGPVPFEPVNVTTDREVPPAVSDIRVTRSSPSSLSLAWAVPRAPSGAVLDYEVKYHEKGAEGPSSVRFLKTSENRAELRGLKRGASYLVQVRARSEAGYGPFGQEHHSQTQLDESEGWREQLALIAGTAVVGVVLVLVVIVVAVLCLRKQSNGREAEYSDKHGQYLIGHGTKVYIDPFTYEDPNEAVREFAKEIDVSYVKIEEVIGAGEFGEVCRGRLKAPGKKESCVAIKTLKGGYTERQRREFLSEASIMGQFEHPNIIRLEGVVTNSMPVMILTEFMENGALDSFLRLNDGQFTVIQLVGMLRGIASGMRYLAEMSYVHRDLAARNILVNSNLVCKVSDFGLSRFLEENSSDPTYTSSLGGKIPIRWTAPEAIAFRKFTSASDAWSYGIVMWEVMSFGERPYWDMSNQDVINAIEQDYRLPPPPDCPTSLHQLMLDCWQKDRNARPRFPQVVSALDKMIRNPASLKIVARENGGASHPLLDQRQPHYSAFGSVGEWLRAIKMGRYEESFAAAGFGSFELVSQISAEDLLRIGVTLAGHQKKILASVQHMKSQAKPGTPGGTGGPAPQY

Sequence of Ribosomal protein S6 kinase alpha-6 (Homo sapiens) (Q9UK32 whole entry, the tested form may be a part): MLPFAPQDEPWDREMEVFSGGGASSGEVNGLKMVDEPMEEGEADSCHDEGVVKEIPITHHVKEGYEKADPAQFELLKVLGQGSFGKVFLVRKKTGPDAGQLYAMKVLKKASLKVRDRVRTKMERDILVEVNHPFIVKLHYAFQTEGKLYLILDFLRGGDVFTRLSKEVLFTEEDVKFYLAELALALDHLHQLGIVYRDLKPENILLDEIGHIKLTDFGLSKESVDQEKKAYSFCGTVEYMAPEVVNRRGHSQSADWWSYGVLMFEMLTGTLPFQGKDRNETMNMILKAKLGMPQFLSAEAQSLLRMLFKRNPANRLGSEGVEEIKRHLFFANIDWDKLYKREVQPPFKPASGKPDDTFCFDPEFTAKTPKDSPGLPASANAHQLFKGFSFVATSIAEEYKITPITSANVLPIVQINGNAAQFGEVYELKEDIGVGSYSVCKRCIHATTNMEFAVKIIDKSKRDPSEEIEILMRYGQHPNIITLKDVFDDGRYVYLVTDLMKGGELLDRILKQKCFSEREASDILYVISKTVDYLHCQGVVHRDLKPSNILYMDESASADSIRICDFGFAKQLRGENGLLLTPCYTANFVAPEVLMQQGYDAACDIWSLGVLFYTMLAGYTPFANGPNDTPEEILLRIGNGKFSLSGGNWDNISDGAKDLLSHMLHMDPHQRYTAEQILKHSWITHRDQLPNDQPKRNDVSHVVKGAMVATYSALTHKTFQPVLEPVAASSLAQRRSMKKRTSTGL
Sequence of Mast/stem cell growth factor receptor Kit (Homo sapiens), P10721 [V559D] (P10721 whole entry V559D): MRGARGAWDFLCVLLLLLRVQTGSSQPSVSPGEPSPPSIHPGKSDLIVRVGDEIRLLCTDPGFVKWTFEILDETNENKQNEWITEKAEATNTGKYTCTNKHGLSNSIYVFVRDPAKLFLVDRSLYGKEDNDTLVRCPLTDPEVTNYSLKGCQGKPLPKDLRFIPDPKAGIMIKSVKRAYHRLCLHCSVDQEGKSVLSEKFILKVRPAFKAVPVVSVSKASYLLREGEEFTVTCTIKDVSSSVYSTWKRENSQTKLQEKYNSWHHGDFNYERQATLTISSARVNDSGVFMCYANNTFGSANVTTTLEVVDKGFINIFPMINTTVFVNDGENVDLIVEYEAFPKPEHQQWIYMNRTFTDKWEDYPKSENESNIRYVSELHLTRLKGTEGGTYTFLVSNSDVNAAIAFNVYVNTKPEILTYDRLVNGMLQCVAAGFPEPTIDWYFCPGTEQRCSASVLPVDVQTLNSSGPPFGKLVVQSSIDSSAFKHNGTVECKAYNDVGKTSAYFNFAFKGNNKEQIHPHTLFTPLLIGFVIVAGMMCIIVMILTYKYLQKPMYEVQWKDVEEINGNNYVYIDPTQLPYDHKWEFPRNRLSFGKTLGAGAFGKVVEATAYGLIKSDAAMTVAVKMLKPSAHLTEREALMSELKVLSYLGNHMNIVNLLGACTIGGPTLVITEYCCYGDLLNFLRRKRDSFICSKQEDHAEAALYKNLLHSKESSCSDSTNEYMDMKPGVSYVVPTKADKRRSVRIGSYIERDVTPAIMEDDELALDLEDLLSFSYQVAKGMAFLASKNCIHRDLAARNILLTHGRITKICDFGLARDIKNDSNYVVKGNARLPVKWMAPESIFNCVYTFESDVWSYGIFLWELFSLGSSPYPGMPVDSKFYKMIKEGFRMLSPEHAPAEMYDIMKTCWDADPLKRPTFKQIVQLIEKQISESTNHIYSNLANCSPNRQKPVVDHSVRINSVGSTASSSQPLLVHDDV
Sequence of Macrophage colony-stimulating factor 1 receptor (Homo sapiens) (P07333 whole entry): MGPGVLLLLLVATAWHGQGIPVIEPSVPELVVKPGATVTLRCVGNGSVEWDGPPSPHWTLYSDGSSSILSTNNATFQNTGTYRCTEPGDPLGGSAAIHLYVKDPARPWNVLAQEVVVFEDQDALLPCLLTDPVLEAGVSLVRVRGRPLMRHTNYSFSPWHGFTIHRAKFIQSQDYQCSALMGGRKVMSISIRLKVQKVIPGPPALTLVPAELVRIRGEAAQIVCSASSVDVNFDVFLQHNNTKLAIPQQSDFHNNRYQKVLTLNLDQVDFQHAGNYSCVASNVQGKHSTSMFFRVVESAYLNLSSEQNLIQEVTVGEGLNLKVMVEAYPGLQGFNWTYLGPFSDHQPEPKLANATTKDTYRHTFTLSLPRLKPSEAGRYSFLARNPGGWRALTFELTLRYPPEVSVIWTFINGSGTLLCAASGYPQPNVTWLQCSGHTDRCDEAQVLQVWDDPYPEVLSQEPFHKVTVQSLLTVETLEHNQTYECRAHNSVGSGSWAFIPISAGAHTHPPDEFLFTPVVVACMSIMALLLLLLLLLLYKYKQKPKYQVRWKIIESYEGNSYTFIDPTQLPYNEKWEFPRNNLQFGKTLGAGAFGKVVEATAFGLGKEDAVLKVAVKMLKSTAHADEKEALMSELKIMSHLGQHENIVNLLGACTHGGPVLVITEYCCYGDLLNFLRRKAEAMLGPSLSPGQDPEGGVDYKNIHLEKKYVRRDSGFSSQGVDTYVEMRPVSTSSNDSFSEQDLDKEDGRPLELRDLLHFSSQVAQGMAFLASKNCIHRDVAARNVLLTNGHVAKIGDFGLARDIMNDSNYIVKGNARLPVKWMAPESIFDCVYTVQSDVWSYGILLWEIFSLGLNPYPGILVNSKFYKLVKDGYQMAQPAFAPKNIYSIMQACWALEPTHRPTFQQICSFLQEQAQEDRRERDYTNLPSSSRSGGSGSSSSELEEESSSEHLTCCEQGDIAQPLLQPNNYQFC
Sequence of Calcium/calmodulin-dependent protein kinase type 1B (Homo sapiens) (Q6P2M8 whole entry): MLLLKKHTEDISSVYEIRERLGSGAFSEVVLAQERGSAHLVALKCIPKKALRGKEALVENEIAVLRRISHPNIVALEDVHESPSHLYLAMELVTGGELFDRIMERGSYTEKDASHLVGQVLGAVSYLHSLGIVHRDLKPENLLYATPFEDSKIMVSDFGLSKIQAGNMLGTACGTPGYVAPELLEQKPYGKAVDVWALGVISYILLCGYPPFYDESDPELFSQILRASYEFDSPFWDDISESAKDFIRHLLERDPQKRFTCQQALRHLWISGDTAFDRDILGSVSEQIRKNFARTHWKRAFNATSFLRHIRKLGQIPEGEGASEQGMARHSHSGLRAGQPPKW
Sequence of Interleukin-1 receptor-associated kinase 3 (Homo sapiens) (Q9Y616 whole entry): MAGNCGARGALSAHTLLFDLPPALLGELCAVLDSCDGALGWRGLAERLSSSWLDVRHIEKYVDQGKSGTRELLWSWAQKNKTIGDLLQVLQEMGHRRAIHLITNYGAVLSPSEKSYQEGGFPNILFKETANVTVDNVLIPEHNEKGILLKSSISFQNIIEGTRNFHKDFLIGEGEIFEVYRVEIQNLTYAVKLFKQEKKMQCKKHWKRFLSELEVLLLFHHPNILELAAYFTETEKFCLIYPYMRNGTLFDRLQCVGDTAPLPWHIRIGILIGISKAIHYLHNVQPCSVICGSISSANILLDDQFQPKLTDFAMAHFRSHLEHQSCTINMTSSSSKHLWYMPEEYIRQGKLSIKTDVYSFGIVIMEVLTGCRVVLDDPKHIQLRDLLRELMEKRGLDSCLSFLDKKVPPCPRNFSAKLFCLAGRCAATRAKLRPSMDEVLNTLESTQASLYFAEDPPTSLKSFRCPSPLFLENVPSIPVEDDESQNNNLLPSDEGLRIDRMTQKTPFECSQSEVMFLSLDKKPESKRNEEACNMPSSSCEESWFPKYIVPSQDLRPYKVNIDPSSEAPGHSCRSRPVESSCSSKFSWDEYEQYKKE
Sequence of Aurora kinase B (Q96GD4 whole entry, the tested form may be a part): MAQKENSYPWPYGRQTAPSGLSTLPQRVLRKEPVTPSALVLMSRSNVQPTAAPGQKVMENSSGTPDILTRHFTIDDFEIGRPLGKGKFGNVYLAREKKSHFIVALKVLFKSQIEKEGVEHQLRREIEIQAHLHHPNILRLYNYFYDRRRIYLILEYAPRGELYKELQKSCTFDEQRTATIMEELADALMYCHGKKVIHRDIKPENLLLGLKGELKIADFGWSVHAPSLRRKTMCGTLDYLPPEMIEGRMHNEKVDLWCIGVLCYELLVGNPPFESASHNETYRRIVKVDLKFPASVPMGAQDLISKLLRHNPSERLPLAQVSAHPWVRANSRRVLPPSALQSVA

In the case of `CN1C(=O)c2sccc2N(C)c2nc(Nc3ccc(S(N)(=O)=O)cc3)ncc21`, the Activity [1] is reported as 85%, the Activity [2] is reported as 66% and the Kd [3] is reported as 27 nM. It also gave an Activity [4] of 86%, a Kd [5] of 24 nM and a Kd (Aurora kinase B) of 40 nM. It also gave an Activity [6] of 2.7%, an Activity [7] of 100% and a clearance [8] of 65.8 mL/min/kg. The IC50 [9] was 177 nM, the Activity [10] was 100% and the Activity [11] was 84%. For the same compound, the Activity [12] was 11%, the Activity (Mus musculus) was “Active” and the Activity [13] was 92%. It also gave an Activity [14] of 100%, an Activity [15] of 84% and an Activity [16] of 87%. It also gave an Activity [17] of 97% and an Activity [18] of 61%.

From ChEMBL document CHEMBL5705905, “Pharmacological targeting of kinases MST1 and MST2 augments tissue repair and regeneration” (Sci Transl Med, 2016)
